Results from different studies.
Each line is one published result; the experiments were not run side by side.

SMILES	tested on	assay	system	setting	quantity	result
CCn1cc(-c2nc(C)no2)c(=O)c2cc(F)c(N3CCC(C)CC3)cc21	Plasmodium falciparum	parasite growth	3D7	72 h, blood stage	EC50	19 nM
CN1CCN(S(=O)(=O)c2ccc(-c3ccc4c(Nc5ccc(Cl)cn5)ccnc4c3)cc2)CC1	Plasmodium falciparum	parasite growth	D6	drug-resistant strain, blood stage	EC50	250 nM
CC(=O)Nc1cccc(-n2c(=O)n(C3CC3)c(=O)c3c(Nc4ccc(I)cc4F)n(C)c(=O)c(C)c32)c1	SW1417	cell growth or viability, resazurin		1.56 nM, 72 h	viability	80.5%
CN1CCN(S(=O)(=O)c2ccc(-c3ccc4c(Nc5ccc(C(F)(F)F)nc5)ccnc4c3)cc2)CC1	Plasmodium falciparum	parasite growth	D6	drug-resistant strain, blood stage	EC50	160 nM
O=C1Nc2ccccc2C(=O)CCc2ccc(O)cc21	L6	cell growth or viability			IC50	200000 nM
COc1ccc(Nc2ccnc3cc(-c4cn[nH]c4)ccc23)cc1Cl	Plasmodium falciparum	parasite growth	D6	drug-resistant strain, blood stage	EC50	250 nM
O=C1Nc2ccccc2C(=O)CCc2ccccc21	L6	cell growth or viability			IC50	53000 nM
O=C1C(O)=C([C@H]2CC[C@H](c3ccc(Cl)cc3)CC2)C(=O)c2ccccc21	Plasmodium falciparum	parasite growth	3D7	blood stage	EC50	1.6 nM
CS(=O)(=O)c1ccc2c(c1)C(=O)CCc1ccccc1C(=O)N2	L6	cell growth or viability			IC50	> 300000 nM
CCn1cc(-c2ccccn2)c(=O)c2cc(F)c(N3CCC(C)CC3)cc21	Plasmodium falciparum	parasite growth	3D7	72 h, blood stage	EC50	> 10000 nM
